E-selectin induc = E-selectin induction on HUVECs; AID 686992; activation, % at 7.58 µM; 260,000 tested, 0.37% active; HUVEC E-selectin immunofluorescence imaging; normalized: neutral wells 0, TNF-alpha wells 100; P16581;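 active = mean E-selectin-positive cell signal at least 10% of the positive control, reached in at least 60% of replicates, without over 20% cell loss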
Target sequence (P16581 whole entry, looked up): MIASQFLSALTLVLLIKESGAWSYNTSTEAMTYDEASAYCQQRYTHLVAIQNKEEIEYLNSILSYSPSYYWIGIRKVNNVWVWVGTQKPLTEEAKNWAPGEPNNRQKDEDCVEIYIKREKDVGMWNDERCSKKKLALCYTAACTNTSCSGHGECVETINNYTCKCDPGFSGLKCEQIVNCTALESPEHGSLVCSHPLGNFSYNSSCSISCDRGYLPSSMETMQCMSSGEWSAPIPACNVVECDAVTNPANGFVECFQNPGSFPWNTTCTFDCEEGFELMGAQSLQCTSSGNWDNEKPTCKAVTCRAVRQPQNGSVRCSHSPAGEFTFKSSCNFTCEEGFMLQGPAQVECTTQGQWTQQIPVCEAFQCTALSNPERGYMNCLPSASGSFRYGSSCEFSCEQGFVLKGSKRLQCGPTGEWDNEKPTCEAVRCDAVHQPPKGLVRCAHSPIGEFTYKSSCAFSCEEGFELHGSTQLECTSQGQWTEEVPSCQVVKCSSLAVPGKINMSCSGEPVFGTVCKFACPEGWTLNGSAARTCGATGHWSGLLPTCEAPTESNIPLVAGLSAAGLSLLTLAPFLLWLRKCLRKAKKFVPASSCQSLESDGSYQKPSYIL
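Assay system: HUVEC, human umbilical vein endothelial cells / Amount: 3,000 HUVEC/well / Controls: TNF-alpha positive control, DMSO neutral control / Compound dosing: single concentration / Medium: EGM-2 over gelatin coat / Evaluation: percent E-selectin-positive cells / Signal: immunofluorescence imaging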
LGR2 inh = blocks bursicon-induced cAMP signaling via Drosophila LGR2; HEK293 LGR2, CRE-luciferase, bursicon-stimulated, 4 h; inhibition, % at 9.99 µM; 380,000 tested, 0.35% active;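 active = drop in luminescence signal, shown as inhibition above about 50% in the replicate tests, limit read from the data, passing the limit was not always enough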;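 also: agonist challenge used bursicon conditioned medium at about half maximal strength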
rRNA inh HTS = inhibitors of bacterial rRNA selective over humanized ribosomes. E. coli WT GFP vs humanized-ribosome RFP mutants, fluorescence, 24 h; stronger effect = lower value; DMSO median 0, no signal -100. GFP signal change (wild-type ribosome), % (test concentration not listed). 350,000 tested, 1.6% active;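 active = significant combined selectivity score with lowered wild-type GFP, culture density cut under 30%, mutant RFP and density less affected; inactive = any of these conditions unmet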
EWS-Fli block = EWS/Fli transcriptional activity inhibition | A673 NR0B1-luciferase reporter, viability-normalised | AID 651661 | 350,000 tested, 0.67% active | inhibition, % at 12.6 µM;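 active = mean inhibition of at least 50% after viability correction, with every replicate also passing that limit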;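 also: firefly luciferase signal divided by Alamar Blue viability fluorescence both relative to DMSO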
Numbers without * were called inactive; · = not tested or not shown; ! = not active in a repeat. The list is not random: actives were taken first. Their share in the collection is about 2.4%.

SMILES | E-selectin induc | LGR2 inh | rRNA inh HTS | EWS-Fli block
Nc1[nH]c(C(=O)c2ccccc2)c(-c2ccccc2[N+](=O)[O-])c1C(=O)NCCc1c[nH]c2ccccc12 | 0.1 | · | -38.5* | 15.1
C[C@H]1CN([C@@H](C)CO)C(=O)c2cc(N(C)C)ccc2O[C@H]1CN(C)S(=O)(=O)c1cn(C)cn1 | 415.2* | 4.9 | -0.9 | 0.6
C[C@H](CO)N1C[C@H](C)[C@@H](CN(C)S(=O)(=O)c2ccc(Cl)cc2)Oc2ccc(NC(=O)CCC(F)(F)F)cc2CC1=O | -0.1 | 12.9 | -1.9 | 4.5
COC(=O)[C@H](Cc1c[nH]c2ccccc12)NCc1cccc(B(O)O)c1 | 6.5 | -15.9 | -23.9* | 3.1
O=c1c2ccccc2nc(COc2ccccc2)n1/N=C/c1ccc(O)c(O)c1 | -2.9 | -36.1 | -30.6* | 8.9
O=C(Cc1ccccc1)N[C@H]1CC[C@@H](CC(=O)N2CCCCC2)O[C@@H]1CO | -0.2 | -2.6 | 2.7 | -7.3
Cc1ccc(S(=O)(=O)Nc2ccccc2CNc2ccc(Br)cn2)cc1 | 0.0 | -6.7 | · | ·
Cc1cccc(N(C(=O)CNC(=O)c2ccco2)C(C(=O)NC2CCCCC2)c2cccnc2)c1 (stereo not given) | -0.1 | 20.0 | -1.9 | 2.1
CCCC1CC(C(=O)NC(C(C)Cl)C2OC(SC)C(O)C(O)C2O)N(C)C1 (stereo not given) | 1.9 | · | -32.4* | -2.7
Cc1ccccc1-c1cnc2c(c1)C(=O)N([C@@H](C)CO)C[C@H](C)[C@@H](CN(C)Cc1ccncc1)O2 | -0.4 | 8.4 | -1.7 | -14.6
O=C1C(Cc2ccccc2)Nc2ncnc(N3CCOCC3)c2N1Cc1ccc(Cl)cc1 (stereo not given) | 3.7 | 8.4 | -20.6*! | -5.5
C[C@H]1CN([C@@H](C)CO)C(=O)c2cc(C#CCc3ccccc3)cnc2O[C@H]1CN(C)Cc1cccc(F)c1 | 1.0 | 9.8 | -6.0 | 19.4
O=C(C1CCC1)N1CC[C@@H]2[C@@H](CO)Nc3ccc(C#Cc4ccc(F)cc4)cc3[C@@H]21 | 37.8* | 13.0 | -6.8 | 1.4
O=S1(=O)CC(N2CCN(Cc3ccccc3F)CC2)CN1Cc1cn(Cc2cccc(Cl)c2)nn1 (stereo not given) | -0.3 | -0.7 | -24.2* | -3.4
COc1ccccc1-c1ccc(C2[C@H]3CNC[C@@H]2N3C(=O)Nc2ccccc2Cl)cc1 (stereo not given in full) | -0.1 | 5.9 | -59.0 | 62.1*
CCOc1ccc2nc(NC(=O)CSCC(=O)Nc3cc(C)on3)sc2c1 | 0.3 | -16.2 | 16.8 | 59.6*
O=C(NC1CCCCC1)C(c1cccnc1)N(C(=O)CCl)c1cccc(Cl)c1 (stereo not given) | · | -10.6 | 9.6 | 58.2*
CSc1nsc(N/N=C/c2ccccc2)c1C#N | · | -27.5 | -22.5* | -48.7
C[C@H](CO)N1C[C@H](C)[C@H](CN(C)C(=O)NC2CCCC2)Oc2ncc(C3=CCCCC3)cc2C1=O | 0.5 | -2.8 | -3.4 | -5.4
COc1cccc2sc(N(CCCN(C)C)C(=O)c3sc4ccccc4c3Cl)nc12 | · | 21.2 | -43.3* | 4.2
O=C(Cc1ccncc1)Nc1ccc2c(c1)[C@H]1C[C@@H](CC(=O)N3CCCCC3)O[C@H](CO)[C@H]1O2 | · | · | 2.9 | ·
C[C@H](CO)N1C[C@H](C)[C@@H](CN(C)S(=O)(=O)c2cccs2)Oc2ncc(/C=C/c3ccccc3)cc2C1=O | 0.1 | 12.5 | -9.8 | 12.1
CC(C)(CC(=O)O)CC(=O)NCc1c(Cl)cccc1Sc1ccc(Cl)cc1 | · | -1.3 | -40.3* | -6.3
CCC(=O)N1N=C(c2cccs2)CC1c1ccc(C)cc1 (stereo not given) | 0.2 | 1.9 | -32.1 | 10.7
Cc1noc(C)c1S(=O)(=O)N(C)C[C@H]1Oc2c(NS(=O)(=O)c3cn(C)cn3)cccc2C(=O)N([C@@H](C)CO)C[C@@H]1C | -0.1 | 0.3 | 1.6 | -11.8
SMILES | E-selectin induc | LGR2 inh | rRNA inh HTS | EWS-Fli block
O=C(N[C@@H]1CC[C@H](CCn2cc(C3(O)CCCC3)nn2)O[C@H]1CO)C1CCCCC1 | 0.5 | -25.8 | 0.4 | 5.7
C[C@H]1CN([C@@H](C)CO)C(=O)c2cccc(NS(C)(=O)=O)c2O[C@H]1CN(C)Cc1ccc(Oc2ccccc2)cc1 | · | · | -6.9 | 7.6
C[C@H]1CN([C@@H](C)CO)C(=O)c2cccc(NS(=O)(=O)c3ccc(Cl)cc3)c2O[C@H]1CN(C)Cc1ccc(C(=O)O)cc1 | -0.2 | -11.9 | 2.8 | -5.1
C[C@H](CO)N1C[C@H](C)[C@@H](CN(C)Cc2ccc(C(F)(F)F)cc2)Oc2c(NS(C)(=O)=O)cccc2C1=O | 197.7* | 1.4 | 3.6 | 2.1
CN(CCOc1ccccc1)C(=O)c1ccc(OC2CCN(C(=O)C3CC3)CC2)cc1 | -0.1 | -2.6 | -18.6* | 0.6
CC1=NNC(=O)/C1=C\c1cn(-c2ccccc2)nc1-c1cccs1 | · | 58.7* | 11.1 | 77.4*
Cc1ccc(S(=O)(=O)N(C)C[C@@H]2Oc3ccc(N(C)C)cc3C(=O)N([C@H](C)CO)C[C@H]2C)cc1 | 36.4* | -28.8 | -2.9 | ·
C[C@H](CO)N1C[C@H](C)[C@@H](CN(C)S(=O)(=O)c2cn(C)cn2)Oc2ccc(N(C)C)cc2C1=O | 33.3* | 8.9 | 1.8 | 8.5
COc1ccc(C(=O)Nc2ccc(C)cc2C(=O)c2ccccc2)cc1 | · | 2.0 | -18.6* | 1.7
O=C(C[C@H]1C[C@H]2c3cc(NC(=O)NC4CCCC4)ccc3O[C@H]2[C@@H](CO)O1)NCc1ccncc1 | 0.4 | -3.0 | 2.6 | -0.8
CCN(CC)S(=O)(=O)c1ccc(N2CCN(c3cccc(OC)c3)CC2)c([N+](=O)[O-])c1 | · | 15.0 | · | ·
CC(NCC(=O)Nc1cc(S(=O)(=O)N2CCCCCC2)ccc1Cl)c1ccccc1 (stereo not given) | 0.6 | 26.2 | -23.4* | 5.2
C[C@@H]1CN([C@@H](C)CO)C(=O)c2cc(NS(=O)(=O)c3ccc(Cl)cc3)ccc2O[C@@H]1CN(C)Cc1ccc(Cl)c(Cl)c1 | 0.6 | 4.4 | -0.3 | 15.1
Cc1ccc(S(=O)(=O)NCC[C@H]2CC[C@@H](NC(=O)c3cccc(F)c3)[C@@H](CO)O2)cc1 | -1.7 | -3.4 | 3.4 | -7.3
COC(=O)c1[nH]c2c(c1C)C(=O)CC(c1cccc(OC)c1)C2 (stereo not given) | 0.2 | -7.4 | 0.9 | 59.6*
CC(C)NC(=O)N(C)C[C@@H]1Oc2ccc(NC(=O)Cc3cn(C)c4ccccc34)cc2C(=O)N([C@@H](C)CO)C[C@@H]1C | 4.8 | 4.6 | 4.6 | -2.1
O=C(O)c1ccc(Oc2ccc([N+](=O)[O-])cc2)c([N+](=O)[O-])c1 | 1.0 | 17.4 | -9.6* | 9.3
CC(C)(C)c1ccc(C(=O)O/N=C(\N)c2ccccc2)cc1 | 0.2 | 91.0* | -50.5 | 76.1*
CC(=O)c1cnc(SCc2ccc(Cl)cc2)nc1C | · | -9.5 | -28.2* | -31.6
O=C(O)c1ccc(N/N=C/c2cc3cc4c(cc3nc2Cl)OCCO4)cc1 | 0.2 | 60.0* | 4.0 | 44.4
CC(C)C#Cc1ccc([C@H]2[C@@H](CO)N3C(=O)CN(C(=O)Cc4cccnc4)C[C@@H]23)cc1 | · | · | 2.1 | ·
CCOC(=O)N(O)c1ccc(C=Cc2ccccc2)cc1 | 0.3 | 67.0* | -8.4 | -62.7
CCCCNc1c(-c2cccc(-c3ccc(OC)cc3)c2)nc2cc(C)ccn12 | 3.3 | 91.5* | -12.8 | 25.8
Cc1noc(C)c1NC(=O)N(C)C[C@@H]1Oc2c(NC(=O)Nc3cccc4ccccc34)cccc2C(=O)N([C@@H](C)CO)C[C@H]1C | -5.8 | -4.7 | -3.8 | 3.1
COC(=O)c1cc(C(=O)N2CCN(c3ccccc3OC)CC2)cc([N+](=O)[O-])c1 | 10.5 | 24.9 | 2.8 | 55.4*
SMILES | E-selectin induc | LGR2 inh | rRNA inh HTS | EWS-Fli block
Cc1ccc(NS(=O)(=O)c2ccc(-c3cnc(C4CC4)o3)cc2)c(C)c1 | · | -16.5 | -33.0 | 52.1*
O=C(N/N=C/c1ccccn1)c1ccncc1 | 2.1 | -13.1 | 8.9 | -10.6
O=C1CCC(=O)N1CNc1ccc(Oc2ccccc2)cc1 | · | -15.7 | -13.3* | -6.6
COC1(OC)C=CC(=O)C=C1NC(=O)c1ccccc1OC(C)=O | -0.2 | 24.6 | -8.4 | 55.2*
O=C1CN(Cc2ccc(F)cc2)C[C@H]2[C@@H](c3ccc(Br)cc3)[C@@H](CO)N12 | 1.0 | 9.8 | -1.6 | 15.7
Cc1ccc(NC(=S)NCC(C)CSc2ccc(Cl)cc2)cc1 (stereo not given) | · | 21.0 | -27.0* | -1.2

Compound activity: PubChem BioAssay, Broad Institute
